High-throughput results: PubChem BioAssay, several laboratories
Hits are enriched below; roughly 6.4% of the tested compounds scored in any of these assays.
MPTP inh = permeability transition pore inhibition; isolated mouse mitochondria, Ca2+ swelling absorbance, 30 min; inhibition, % at 10 µM; actives 1.4% (n = 360,000); AID 602449;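 active = inhibition of 50% or more, scaled per plate between neutral and stimulator controls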
GRIN3A LBD mod = NR3A (human) ligand-binding domain modulation; NR3A LBD differential scanning fluorimetry, Tm shift; 0% = protein alone, 100% = glycine-bound protein; Tm shift relative to glycine control, % at 25 µM; actives 2.5% (n = 340,000); AID 1259313;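 active = melting temperature shift of at least 10% of the positive control shift, at one fixed dose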
EBV gp42 inh = inhibitors of Epstein-Barr virus glycoprotein 42 | Fluorescence polarization binding assay, mP read-out | inhibition, % (tested at 21.74 µM) | actives 0.42% (n = 220,000) | AID 1085; in the data active = inhibition above about 50%
Target sequence (Q1HVG2 whole entry, looked up): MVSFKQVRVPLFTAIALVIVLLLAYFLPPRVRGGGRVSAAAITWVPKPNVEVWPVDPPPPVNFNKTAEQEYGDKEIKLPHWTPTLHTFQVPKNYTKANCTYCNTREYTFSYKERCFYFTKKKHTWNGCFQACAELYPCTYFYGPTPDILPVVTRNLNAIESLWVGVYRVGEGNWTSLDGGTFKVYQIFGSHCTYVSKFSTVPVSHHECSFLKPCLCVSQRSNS
Tb MetRS inh = blocks T. brucei methionyl-tRNA synthetase activity; inhibition, % at 11.9 µM; purified T. brucei MetRS, ATP depletion, Kinase-Glo luminescence; actives 0.4% (n = 360,000);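 active = inhibition above a per-plate cutoff of the control wells' mean inhibition plus 3 SD, cut at about 5.5% in these data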
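Dosing: 11.9 µM single point; system: parasite MetRS enzyme; technique: luminescence of leftover ATP; times: 15 min enzyme-compound preincubation, 2 h reaction, 10 min detection, 25 °C; replicates: each compound tested once; read-out basis: percent inhibition relative to median high and low control wells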
WT yeast gro inh = growth inhibition of WT yeast, mitochondrial fusion screen; mitochondrial fusion phenotypic screen, WT strain; inhibition, % at 10 µM; actives 2.1% (n = 190,000); AID 1362; in the data active = inhibition above about 58%; tested in S. cerevisiae
CHOP inhibitor = blocks CHOP induction under ER stress. CHO-K1 CHOP-promoter luciferase, tunicamycin-induced, 15-18 h. actives 3.8% (n = 220,000). inhibition, % at 10 µM;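 active = compounds that reduced the stress-induced luciferase reporter signal by more than about 70% of percent inhibition, limit read from the data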
Numbers stand for hits.

How did Oc1ccccc1-c1nnc(COc2ccc(Cl)cc2Cl)o1 do in these assays?
MPTP inh: inactive; GRIN3A LBD mod: inactive; EBV gp42 inh: inactive; Tb MetRS inh: inactive; WT yeast gro inh: inactive; CHOP inhibitor: 72.8

Results for O=C1c2ccccc2S(=O)(=O)c2cc(C(=O)N3CCC(N4CCCC4)CC3)ccc21 ?
MPTP inh: inactive; GRIN3A LBD mod: inactive; Tb MetRS inh: inactive

What do the screens show for `O=C1NCCc2c1[nH]c1c(Cl)ccc(Cl)c21`?
MPTP inh: inactive; GRIN3A LBD mod: inactive; EBV gp42 inh: inactive; Tb MetRS inh: inactive; WT yeast gro inh: 89; CHOP inhibitor: inactive

What do the screens show for `Cn1cnc(S(=O)(=O)N2CCCCC2c2cc(C(=O)NCc3ccc(F)cc3)no2)c1` (stereo not given)?
MPTP inh: inactive; Tb MetRS inh: inactive

Results for Cc1nnc(SCC(=O)N2CC(=O)Nc3ccccc32)n1-c1ccccc1 ?
MPTP inh: inactive; GRIN3A LBD mod: inactive; EBV gp42 inh: inactive; Tb MetRS inh: inactive; WT yeast gro inh: inactive; CHOP inhibitor: inactive

How did O=C(CSc1nc2ccccc2o1)Nc1nc(-c2ccccc2)cs1 do in these assays?
MPTP inh: inactive; GRIN3A LBD mod: 12; EBV gp42 inh: inactive; Tb MetRS inh: inactive; WT yeast gro inh: 63; CHOP inhibitor: inactive

How did CCCc1c(C(=O)Nc2ccc(F)cc2F)cnn1-c1ccccc1 do in these assays?
MPTP inh: inactive; GRIN3A LBD mod: inactive; EBV gp42 inh: inactive; Tb MetRS inh: inactive; CHOP inhibitor: inactive

What do the screens show for `Cc1ccc([N+](=O)[O-])cc1NC(=O)C1CCCC1`?
MPTP inh: inactive; GRIN3A LBD mod: inactive; Tb MetRS inh: inactive

What do the screens show for `CN(C)C(CNC(C(=O)Nc1ccc([N+](=O)[O-])cc1Br)c1ccccc1)c1ccccc1` (stereo not given)?
MPTP inh: inactive; GRIN3A LBD mod: inactive; EBV gp42 inh: inactive; Tb MetRS inh: inactive; WT yeast gro inh: inactive; CHOP inhibitor: inactive

What do the screens show for `Cc1ccc2nc(NC(=O)C3CCN(C(=O)c4ccc(F)cc4)CC3)sc2c1`?
MPTP inh: inactive; GRIN3A LBD mod: inactive; Tb MetRS inh: inactive

Results for Oc1ccc(C=NNc2ccccn2)c(O)c1 ?
MPTP inh: inactive; GRIN3A LBD mod: inactive; Tb MetRS inh: inactive

How did N=c1oc2ccc3ccccc3c2cc1-c1nc(-c2ccccc2)cs1 do in these assays?
MPTP inh: inactive; GRIN3A LBD mod: inactive; EBV gp42 inh: 66.5; Tb MetRS inh: inactive; WT yeast gro inh: inactive; CHOP inhibitor: inactive

How did Cc1ccc(C(=O)NC(=S)Nc2ccc(-c3cc4ccccc4oc3=O)cc2)c(C)c1 do in these assays?
MPTP inh: inactive; GRIN3A LBD mod: inactive; EBV gp42 inh: inactive; Tb MetRS inh: inactive; WT yeast gro inh: inactive; CHOP inhibitor: 95

Results for COc1ccccc1C(=O)NC(=S)Nc1ccc(NC(=O)c2cccs2)cc1 ?
MPTP inh: inactive; GRIN3A LBD mod: 30; EBV gp42 inh: inactive; Tb MetRS inh: inactive; WT yeast gro inh: inactive; CHOP inhibitor: inactive

How did COc1ccc(C2(C(=O)NCCc3ccccc3)CCCC2)cc1 do in these assays?
MPTP inh: inactive; GRIN3A LBD mod: inactive; Tb MetRS inh: inactive

How did Cc1nc(Nc2cccc(C(C)O)c2)c2nnn(Cc3ccccc3F)c2n1 (stereo not given) do in these assays?
MPTP inh: inactive; GRIN3A LBD mod: inactive; EBV gp42 inh: inactive; Tb MetRS inh: inactive; WT yeast gro inh: inactive; CHOP inhibitor: inactive

Results for O=[N+]([O-])c1ccc(CN2CCN(c3nc4ccccc4s3)CC2)cc1 ?
MPTP inh: inactive; GRIN3A LBD mod: inactive; Tb MetRS inh: inactive

How did Cc1ccc(CNC(=O)C2CCCN(Cc3cnn(-c4ccccc4)c3-n3cccc3)C2)cc1 (stereo not given) do in these assays?
MPTP inh: inactive; GRIN3A LBD mod: inactive; EBV gp42 inh: inactive; Tb MetRS inh: inactive; WT yeast gro inh: inactive; CHOP inhibitor: inactive

What do the screens show for `CCN(C(=O)c1cc2c(=O)[nH]c3ccc(C)cc3c2s1)c1ccccc1F`?
MPTP inh: inactive; GRIN3A LBD mod: inactive; EBV gp42 inh: inactive; Tb MetRS inh: inactive; CHOP inhibitor: inactive

How did Cc1ccccc1NC(=O)N(O)C1(C#N)CCCCC1 do in these assays?
MPTP inh: inactive; GRIN3A LBD mod: 15; Tb MetRS inh: inactive

Results for O=C(CSc1nc(=O)n(CCCN2CCOCC2)c2c1CCC2)Nc1ccc(F)cc1 ?
MPTP inh: inactive; GRIN3A LBD mod: inactive; Tb MetRS inh: inactive
